In ChEMBL document CHEMBL1149777, “Synthesis and anti-platelet activity of novel arylsulfonate--acylhydrazone derivatives, designed as antithrombotic candidates” (2008):

Key:
Plasma [1] = test: Antiplatelet activity against citreated rabbit platelet-rich plasma assessed as collagen-induced platelet aggregation at 150 uM by turbidimetric method; type: functional, Oryctolagus cuniculus
In short: (§1)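 PRP stirred at 900 rpm, 37 °C, 1 min; compound 150 µM or DMSO vehicle (0.5% v/v) added 1 min before agonist: ADP 5 µM, collagen 5 µg/mL, thrombin 2 nM or arachidonic acid 100 µM. Aggregation read turbidimetrically (Born method).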

Plasma [2] = test: Antiplatelet activity against citreated rabbit platelet-rich plasma assessed as ADP-induced platelet aggregation at 150 uM by turbidimetric method; type: functional, Oryctolagus cuniculus; in short: as §1
Plasma [3] = test: Antiplatelet activity against citreated rabbit platelet-rich plasma assessed as inhibition of ADP-induced platelet aggregation at 150 uM by turbidimetric method; type: functional; details: Oryctolagus cuniculus; in short: as §1
Plasma [4] = test: Antiplatelet activity against citreated rabbit platelet-rich plasma assessed as inhibition of arachidonic acid-induced platelet aggregation at 150 uM by turbidimetric method; type: functional; details: Oryctolagus cuniculus; in short: as §1
Plasma [5] = test: Antiplatelet activity against citreated rabbit platelet-rich plasma assessed as thrombin-induced platelet aggregation at 150 uM by turbidimetric method; type: functional, Oryctolagus cuniculus; in short: as §1
Mus musculus = test: Antithrombotic activity against thrombin-induced pulmonary thromboembolism in mouse model assessed as survival at 100 umol/kg, po after 15 mins; type: functional; details: 0.25 h
Plasma [6] = test: Antiplatelet activity against citreated rabbit platelet-rich plasma assessed as inhibition of thrombin-induced platelet aggregation at 150 uM by turbidimetric method; type: functional; details: Oryctolagus cuniculus; in short: as §1
Plasma [7] = test: Antiplatelet activity against citreated rabbit platelet-rich plasma assessed as inhibition of collagen-induced platelet aggregation at 150 uM by turbidimetric method; type: functional; details: Oryctolagus cuniculus; in short: as §1

## Cc1cc2c(cc1S(=O)(=O)Oc1ccc(C(=O)N/N=C\c3ccc(C(=O)O)cc3)cc1)OCO2
Plasma [1]
  Activity: 59%
Plasma [2]
  Activity: 100%
Plasma [3]
  inhibition at 150 µM: 0%
Plasma [4]
  inhibition at 150 µM: 90.8%
Plasma [5]
  Activity: 0%
Mus musculus
  survival at 100 µmol/kg: 80%
Plasma [6]
  inhibition at 150 µM: 100%
Plasma [7]
  inhibition at 150 µM: 25%

## Cc1cc2c(cc1S(=O)(=O)Oc1ccccc1C(=O)N/N=C\c1ccc(C(=O)O)cc1)OCO2
Plasma [1]
  Activity: 100%
Plasma [2]
  Activity: 100%
Plasma [3]
  inhibition at 150 µM: 0%
Plasma [4]
  inhibition at 150 µM: 0%
Plasma [5]
  Activity: 11.9%
Mus musculus
  survival at 100 µmol/kg: 80%
Plasma [6]
  inhibition at 150 µM: 80%
Plasma [7]
  inhibition at 150 µM: 0%

## Cc1cc2c(cc1S(=O)(=O)Oc1cccc(/C=N/NC(=O)c3ccncc3)c1)OCO2
Plasma [1]
  Activity: 0%
Plasma [2]
  Activity: 63.3%
Plasma [3]
  inhibition at 150 µM: 22%
Plasma [4]
  inhibition at 150 µM: 94.8%
Plasma [5]
  Activity: 58.7%
Plasma [6]
  inhibition at 150 µM: 1.3%
Plasma [7]
  inhibition at 150 µM: 100%

## Cc1cc2c(cc1S(=O)(=O)Oc1cccc(C(=O)N/N=C\c3ccc(C#N)cc3)c1)OCO2
Plasma [1]
  Activity: 0%
Plasma [2]
  Activity: 54.9%
Plasma [3]
  inhibition at 150 µM: 32%
Plasma [4]
  inhibition at 150 µM: 100%
Plasma [5]
  Activity: 58.3%
Plasma [6]
  inhibition at 150 µM: 2%
Plasma [7]
  inhibition at 150 µM: 100%

## Cc1cc2c(cc1S(=O)(=O)Oc1cccc(C(=O)N/N=C\c3ccc(C(=O)O)cc3)c1)OCO2
Plasma [1]
  Activity: 100%
Plasma [2]
  Activity: 100%
Plasma [3]
  inhibition at 150 µM: 0%
Plasma [4]
  inhibition at 150 µM: 0%
Plasma [5]
  Activity: 2.9%
Mus musculus
  survival at 100 µmol/kg: 53.3%
Plasma [6]
  inhibition at 150 µM: 95%
Plasma [7]
  inhibition at 150 µM: 0%

## Cc1cc2c(cc1S(=O)(=O)Oc1cccc(C(=O)N/N=C\c3ccc([N+](=O)[O-])cc3)c1)OCO2
Plasma [1]
  Activity: 69.6%
Plasma [2]
  Activity: 100%
Plasma [3]
  inhibition at 150 µM: 0%
Plasma [4]
  inhibition at 150 µM: 81.5%
Plasma [5]
  Activity: 57.7%
Plasma [6]
  inhibition at 150 µM: 3%
Plasma [7]
  inhibition at 150 µM: 11.5%

## Cc1cc2c(cc1S(=O)(=O)Oc1cccc(C(=O)N/N=C\c3ccncc3)c1)OCO2
Plasma [1]
  Activity: 59%
Plasma [2]
  Activity: 100%
Plasma [3]
  inhibition at 150 µM: 0%
Plasma [4]
  inhibition at 150 µM: 82%
Plasma [5]
  Activity: 16.4%
Mus musculus
  survival at 100 µmol/kg: 33.3%
Plasma [6]
  inhibition at 150 µM: 72.5%
Plasma [7]
  inhibition at 150 µM: 25%

## Cc1cc2c(cc1S(=O)(=O)Oc1cccc(C(=O)N/N=C\c3ccccc3)c1)OCO2
Plasma [1]
  Activity: 45.6%
Plasma [2]
  Activity: 100%
Plasma [3]
  inhibition at 150 µM: 0%
Plasma [4]
  inhibition at 150 µM: 97%
Plasma [5]
  Activity: 100%
Plasma [6]
  inhibition at 150 µM: 0%
Plasma [7]
  inhibition at 150 µM: 42%

## Cc1cc2c(cc1S(=O)(=O)Oc1cccc(C(=O)N/N=C\c3ccc(N)cc3)c1)OCO2
Plasma [1]
  Activity: 49.2%
Plasma [2]
  Activity: 100%
Plasma [3]
  inhibition at 150 µM: 0%
Plasma [4]
  inhibition at 150 µM: 80%
Plasma [5]
  Activity: 58.2%
Plasma [6]
  inhibition at 150 µM: 2.2%
Plasma [7]
  inhibition at 150 µM: 37.5%

## Cc1cc2c(cc1S(=O)(=O)Oc1cccc(C(=O)N/N=C\c3ccc(/C(N)=N\O)cc3)c1)OCO2
Plasma [1]
  Activity: 0%
Plasma [2]
  Activity: 58.7%
Plasma [3]
  inhibition at 150 µM: 36%
Plasma [4]
  inhibition at 150 µM: 100%
Plasma [5]
  Activity: 11.3%
Plasma [6]
  inhibition at 150 µM: 81%
Plasma [7]
  inhibition at 150 µM: 100%

## CC(=O)Oc1ccccc1C(=O)O [ASPIRIN]
Plasma [1]
  Activity: 17.5%
Plasma [2]
  Activity: 74.8%
Plasma [3]
  inhibition at 150 µM: 7.9%
Plasma [4]
  inhibition at 150 µM: 71.6%
Plasma [5]
  Activity: 10.3%
Plasma [6]
  inhibition at 150 µM: 82.7%
Plasma [7]
  inhibition at 150 µM: 77.7%
